The target of series [1] is T1, Acetylcholinesterase (Homo sapiens, UniProt P22303). Briefly: Potency index, ratio of rivastigmine IC50 to compound IC50 for acetylcholinesterase (unknown origin).
Series [2] has as its target T1, Acetylcholinesterase. Briefly: Inhibition of acetylcholinesterase (unknown origin) using acetylthiocholine iodide as substrate after 25 mins by Ellmann method. The gist of the method: (§1)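 Modified Ellman assay, triplicate. Compounds dissolved in Tween 80, diluted with water to five concentrations. Mix: enzyme […], substrate (acetylthiocholine iodide or butyrylthiocholine iodide) and test compound in phosphoric acid buffer, pH 8.0, 0.1 mol/L. Incubated 25 min at 30 °C, then terminated. IC50 reported as mean ± SD of three experiments.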

The target of series [3] is Cholinesterase (Homo sapiens, UniProt P06276). The series can be described thus: Inhibition of butyrylcholinesterase (unknown origin) using butyrylthiocholine iodide as substrate after 25 mins by Ellmann method. In short, it runs like this: as §1
Cholinesterase, sequence (P06276 whole entry): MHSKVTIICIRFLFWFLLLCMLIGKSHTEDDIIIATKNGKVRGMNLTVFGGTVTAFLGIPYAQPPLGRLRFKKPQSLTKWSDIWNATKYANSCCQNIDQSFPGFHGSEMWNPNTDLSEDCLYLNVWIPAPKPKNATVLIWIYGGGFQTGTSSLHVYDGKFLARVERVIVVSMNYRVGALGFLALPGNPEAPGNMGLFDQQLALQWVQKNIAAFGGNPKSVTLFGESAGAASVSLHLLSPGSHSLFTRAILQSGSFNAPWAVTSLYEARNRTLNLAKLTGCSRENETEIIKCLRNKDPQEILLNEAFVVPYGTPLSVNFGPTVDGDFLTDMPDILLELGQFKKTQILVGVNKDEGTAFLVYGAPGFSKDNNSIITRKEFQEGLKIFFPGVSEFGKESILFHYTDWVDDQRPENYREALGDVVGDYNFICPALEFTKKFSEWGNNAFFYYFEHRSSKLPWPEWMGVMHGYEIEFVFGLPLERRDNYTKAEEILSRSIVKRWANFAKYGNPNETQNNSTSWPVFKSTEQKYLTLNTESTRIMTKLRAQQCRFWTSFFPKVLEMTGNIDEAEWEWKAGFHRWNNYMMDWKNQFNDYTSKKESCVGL
Series [4] is described as follows: Inhibition of carboxylesterase (unknown origin) using 4-nitrophenyl acetate as substrate by UV-Vis spectrophotometer. Set-up: species or system Homo sapiens. The gist of the method:
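Read-out was 4-nitrophenol released by CaE hydrolysis of 1.0 mmol/L 4-nitrophenyl acetate, measured at 405 nm. Reactions ran in 100 mmol/L potassium phosphate buffer, pH 8.0, at 25 °C. CaE activity was taken as proportional to 4-nitrophenol concentration.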

For series [5], the species on record is Homo sapiens. The series can be described thus: Selectivity index, ratio of IC50 for butyrylcholinesterase (unknown origin) to IC50 for acetylcholinesterase (unknown origin).
The nature of series [6]: Octanol-water partition coefficient, log P of the compound at pH 7.4 by shake flask method. In kind it is physicochemical. The gist of the method:
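Shake flask partition between octanol and PBS (pH 7.4). Mixture shaken at 37 °C overnight, then centrifuged at 2000 rpm for 20 min. Phases analysed by C18 HPLC with methanol-0.1% TEA (85:15, v/v) at 1.0 mL/min and 32 °C, detection at 322 nm. Run in triplicate, log P calculated.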

Series [7] concerns the target T1, Acetylcholinesterase. Briefly: Competitive inhibition of acetylcholinesterase (unknown origin) using acetylthiocholine iodide as substrate by Michaelis-Menten plot analysis.
Series [8] addresses T1, Acetylcholinesterase. The series can be described thus: Noncompetitive inhibition of acetylcholinesterase (unknown origin) using acetylthiocholine iodide as substrate by Michaelis-Menten plot analysis.
Compound in series [9]: COc1cc(/C=C/C(=O)Nc2ccccc2)ccc1OCCCCCCN1CCCCC1
The series can be described thus: Mixed type inhibition of acetylcholinesterase (unknown origin) assessed as enzyme Vmax at 0.82 uM using acetylthiocholine iodide as substrate by Michaelis-Menten plot analysis (reference value: 0.027 deltaA/min). To be noted: Homo sapiens.

Compound in series [10]: COc1cc(/C=C/C(=O)Nc2ccccc2)ccc1OCCCCCCN1CCCCC1
Briefly: Mixed type inhibition of acetylcholinesterase (unknown origin) assessed as enzyme Vmax at 0.18 uM using acetylthiocholine iodide as substrate by Michaelis-Menten plot analysis (reference value: 0.027 deltaA/min). Conditions: Homo sapiens.

Compound in series [11]: COc1cc(/C=C/C(=O)Nc2ccccc2)ccc1OCCCCCCN1CCCCC1
Briefly: Mixed type inhibition of acetylcholinesterase (unknown origin) assessed as Km for substrate at 0.18 uM using acetylthiocholine iodide as substrate by Michaelis-Menten plot analysis (reference value: 5.99 mM). To be noted: Homo sapiens.

Compound in series [12]: COc1cc(/C=C/C(=O)Nc2ccccc2)ccc1OCCCCCCN1CCCCC1
The series can be described thus: Mixed type inhibition of acetylcholinesterase (unknown origin) assessed as enzyme Vmax at 0.41 uM using acetylthiocholine iodide as substrate by Michaelis-Menten plot analysis (reference value: 0.027 deltaA/min). Conditions: Homo sapiens.

Compound in series [13]: COc1cc(/C=C/C(=O)Nc2ccccc2)ccc1OCCCCCCN1CCCCC1
The series can be described thus: Mixed type inhibition of acetylcholinesterase (unknown origin) assessed as Km for substrate at 0.41 uM using acetylthiocholine iodide as substrate by Michaelis-Menten plot analysis (reference value: 5.99 mM). To be noted: Homo sapiens.

Compound in series [14]: COc1cc(/C=C/C(=O)Nc2ccccc2)ccc1OCCCCCCN1CCCCC1
Briefly: Mixed type inhibition of acetylcholinesterase (unknown origin) assessed as Km for substrate at 0.82 uM using acetylthiocholine iodide as substrate by Michaelis-Menten plot analysis (reference value: 5.99 mM). Conditions: Homo sapiens.

Where only a bound is given, the exact number is not on record here.

This is an account of results in ChEMBL document CHEMBL3994591, “Novel ferulic amide derivatives with tertiary amine side chain as acetylcholinesterase and butyrylcholinesterase inhibitors: The influence of carbon spacer length, alkylamine and aromatic group” (Eur J Med Chem, 2017).

For the molecule `COc1cc(/C=C/C(=O)Nc2ccccc2)ccc1OCCCCCCN1CCCC1`, the figures for the Ratio IC50 in [1] and in series [5] were 9 and 2.01, respectively. The IC50 in series [2] was 1.11 µM; in series [3], 2.23 µM; in [4], greater than 500 µM. In addition, the log distribution coefficient (logD) in series [6] turned out to be 1.76.
As to `COc1cc(/C=C/C(=O)Nc2ccccc2)ccc1OCCCCCCN1CCCCC1`, the Ki in [7] amounted to 0.48 µM; in series [8], 0.92 µM. Further, the Ratio IC50 in series [1] came to 15; in [5], 18.3. Further, the IC50 is 0.71 µM in series [2], 13 µM in [3] and greater than 500 µM in series [4]. In [6], this molecule displayed a logD of 1.77.
With `COc1cc(/C=C/C(=O)Nc2ccccc2)ccc1OCCCCCCCCCCN1CCCC1`, the IC50 in series [2] was 13.5 µM; in series [3], 2.99 µM; in series [4] it was greater than 500 µM. Besides, the Ratio IC50 in series [5] came to 0.22. This molecule also had a logD in series [6] of 1.86.
The like results for `CCN(CC)CCCCCOc1ccc(/C=C/C(=O)Nc2ccccc2)cc1OC` were, in that order, 19 µM, 22.1 µM, greater than 500 µM, 1.17 and 1.63.
As for `COc1cc(/C=C/C(=O)Nc2ccccc2)ccc1OCCCCCCCCN1CCCC1`, the IC50 is 2.91 µM in [2], 4.03 µM in [3] and greater than 500 µM in series [4]. Further, the Ratio IC50 in series [5] was determined as 1.38. The logD in [6] was 1.78.
The like results for `CCN(CC)CCCCCCCCCCOc1ccc(/C=C/C(=O)Nc2ccccc2)cc1OC` were, in that order, 14.9 µM, 8.47 µM, greater than 500 µM, 0.57 and 1.83.
In the case of `CCOC(=O)/C=C/c1ccc(OCCCCCCCCN(CC)CC)c(OC)c1`, the figures for the half-maximal inhibitory concentration (IC50) in [2], in [3] and in series [4] were 1.56 µM, 13 µM and greater than 500 µM, respectively. The Ratio IC50 in [5] amounted to 8.37. Besides, in series [6], the logD stood at 1.98.
`COc1cc(/C=C/C(=O)Nc2ccccc2)ccc1OCCCCN1CCCC1`: the IC50 in series [2] is 24.4 µM; in [3], 3.83 µM; in series [4], greater than 500 µM. In addition, in series [5], the Ratio IC50 turned out to be 0.16. In addition, the logD in series [6] amounted to 1.6.
For `CCN(CC)CCCCCCCCOc1ccc(/C=C/C(=O)O)cc1OC` the same measures were 3.18 µM, 302 µM, greater than 500 µM, 95.1 and 1.51.

B1: Acetylcholinesterase (Homo sapiens), P22303 (protein)
chain: MRPPQCLLHTPSLASPLLLLLLWLLGGGVGAEGREDAELLVTVRGGRLRGIRLKTPGGPVSAFLGIPFAEPPMGPRRFLPPEPKQPWSGVVDATTFQSVCYQYVDTLYPGFEGTEMWNPNRELSEDCLYLNVWTPYPRPTSPTPVLVWIYGGGFYSGASSLDVYDGRFLVQAERTVLVSMNYRVGAFGFLALPGSREAPGNVGLLDQRLALQWVQENVAAFGGDPTSVTLFGESAGAASVGMHLLSPPSRGLFHRAVLQSGAPNGPWATVGMGEARRRATQLAHLVGCPPGGTGGNDTELVACLRTRPAQVLVNHEWHVLPQESVFRFSFVPVVDGDFLSDTPEALINAGDFHGLQVLVGVVKDEGSYFLVYGAPGFSKDNESLISRAEFLAGVRVGVPQVSDLAAEAVVLHYTDWLHPEDPARLREALSDVVGDHNVVCPVAQLAGRLAAQGARVYAYVFEHRASTLSWPLWMGVPHGYEIEFIFGIPLDPSRNYTAEEKIFAQRLMRYWANFARTGDPNEPRDPKAPQWPPYTAGAQQYVSLDLRPLEVRRGLRAQACAFWNRFLPKLLSATDTLDEAERQWKAEFHRWSSYMVHWKNQFDHYSKQDRCSDL
Take B1: the results for the Vmax in series [9], in series [10] and in series [12] were 0.015 deltaA/min, 0.023 deltaA/min and 0.019 deltaA/min, respectively. In addition, the Km worked out at 6.69 mM in series [11], 7.71 mM in series [13] and 8.85 mM in series [14].
